For orientation: inhibition means the relative decrease from the control value, in per cent.

The results in this text go back to PubChem BioAssay.

A short description of assay [1]: inhibitors of TNFa-induced NFkB p65 translocation, primary screen, imaging, HUVEC, MLSMR starter and 10KST1 sets (AID 438;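 active = inhibition above 20% together with a positive visual image hit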;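 also: compound added about 3h40 before a 20 min TNFalpha stimulation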;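 as to inhibition: signal is the nuclear over cytoplasmic p65 intensity ratio per well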). The settings on record: HUVEC TNFa-induced p65 nuclear translocation; cell count: measured here: nuclei count (cytotoxicity indicator), at 2.08 µM; inhibition: at 2 µM, stronger effect = higher value, 0% TNFa-plus-vehicle, 100% no-TNFa wells.
Assay [2] in a line: inhibitors of mutant huntingtin aggregation, primary screen, imaging, exon1htt(103Q)mCFP cells, high-content imaging (AID 483;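 active = visual image review flags a hit and inhibition of aggregation exceeds 20%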;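 also: compound exposure lasted 3 days before fixation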;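 as to nuclei count: percent of the per-plate median nuclei count of sample wells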). The conditions noted are these: exon1htt(103Q)mCFP cell line, aggregate imaging, at 2 µM; inhibition of aggregation: stronger effect = higher value; nuclei count: measured here: cell count, toxicity.
The nature of assay [3]: inhibitors of E-selectin induction by TNFa, primary screen, imaging, HUVEC, immunofluorescence, MLSMR starter and 10KST1 sets (AID 487).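 As to inhibition: signal is fraction of cell area covered by stained E-selectin grains.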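 As to nuclei count: 100% = median nuclei count of all wells on the same plate.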 The conditions noted are these: HUVEC TNFalpha-induced E-selectin immunofluorescence imaging, at 2 µM; inhibition: stronger effect = higher value; nuclei count: measured here: cell number, toxicity.
Assay [4] has as its target Voltage-gated potassium channel subunit beta-2 (Rattus norvegicus) (UniProt P62483). In words: KvBeta enzyme negative modulators, primary screen, biochemical, NADPH fluorescence (AID 622;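 active = fluorescence slope higher than the sample average by over 3 SD, cut at about -0.22 in these data, passing the limit was not always enough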;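 also: slope of raw intensity against log time taken from 70 to 1610 s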). The settings on record: recombinant KvBeta, 4-cyanobenzaldehyde reduction, at 10 µM, stronger effect = higher value.
For assay [5] the target is unchanged. In words: KvBeta positive modulators, primary screen, biochemical, NADPH fluorescence (AID 623;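 active = NADPH fluorescence slope more negative than the mean of all samples by about 3 SD, 99.7% confidence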;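 also: fluorescence intensity change per second fitted from 20 to 320 s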). The settings on record: Recombinant KvBeta, NADPH fluorescence decrease slope, 10 min; at 10 µM; stronger effect = lower value.
In assay [6] the target is Muscarinic acetylcholine receptor M4 (Homo sapiens) (UniProt P08173). In words: compounds altering M4/GIRK thallium flux, either direction, primary screen, M4 allosteric agonist project, cell-based, HEK293 M4/GIRK, BTC-AM (AID 625;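 active = fluorescence slope after compound addition differing from the mean of all tested samples at 99.7% confidence, mostly higher but some lower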;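 also: thallium influx through GIRK channels coupled to M4 in HEK293 cells with BTC-AM dye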). The settings on record: at 10 µM, actives lie on both sides. An outline of the steps:
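Assay system: HEK293 cells with M4 receptor and GIRK channels / Controls: carbachol and DMSO controls / Schedule: 1 h dye loading, 2 min kinetic read / Technique: kinetic fluorescence with BTC-AM dye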

A short description of assay [7]: inhibitors of Sendai virus-induced IRF3 signaling, primary screen, TLR/RLR signaling modifier project, cell-based, Sendai virus stimulus, luciferase, 10K MLSCN set (AID 602276;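 active = inhibition at or above 50% at 10 µM; inactive = inhibition below 50%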;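 also: firefly luciferase from ISG56 promoter only with Renilla not read in this screen; 0% = Sendai virus plus DMSO and 100% = medium plus DMSO without virus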). The settings on record: HEK293 RL24 IRF3 luciferase reporter, at 10 µM, stronger effect = higher value. (In a reporter assay the amount or activity of a reporter protein is the signal.)
Assay [8] can be described thus: inhibitors of poly I:C-induced TLR3 signaling, primary screen, cell-based, poly I:C stimulus, luciferase, 10K MLSCN set (AID 602277;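 active = inhibition of the reporter signal at or above 50%; inactive = inhibition below 50%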). The conditions noted are these: HEK293-TLR3 RL24 IRF3 luciferase reporter, at 10 µM, stronger effect = higher value.

Calls of active or inactive are those of the source.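 The calls were made as follows, unless noted: active = visually confirmed hit in the image check and inhibition above 20%; inconclusive = visually confirmed hit but inhibition not above 20%; inactive = no visual hit in the image check.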

Chain of Muscarinic acetylcholine receptor M4 (Homo sapiens) (P08173 whole entry, looked up): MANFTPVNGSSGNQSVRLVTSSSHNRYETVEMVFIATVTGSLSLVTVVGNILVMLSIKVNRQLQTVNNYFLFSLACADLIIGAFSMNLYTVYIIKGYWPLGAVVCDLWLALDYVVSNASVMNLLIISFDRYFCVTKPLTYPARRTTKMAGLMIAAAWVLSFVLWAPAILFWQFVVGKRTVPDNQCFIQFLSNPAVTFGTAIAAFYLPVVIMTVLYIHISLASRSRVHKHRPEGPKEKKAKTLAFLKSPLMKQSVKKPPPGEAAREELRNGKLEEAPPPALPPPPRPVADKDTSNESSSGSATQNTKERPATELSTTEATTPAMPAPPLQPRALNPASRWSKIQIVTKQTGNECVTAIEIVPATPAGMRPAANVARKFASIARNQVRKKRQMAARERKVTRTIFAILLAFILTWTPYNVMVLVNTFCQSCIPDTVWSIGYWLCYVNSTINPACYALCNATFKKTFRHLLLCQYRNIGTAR
Chain of Voltage-gated potassium channel subunit beta-2 (Rattus norvegicus) (P62483 whole entry, looked up): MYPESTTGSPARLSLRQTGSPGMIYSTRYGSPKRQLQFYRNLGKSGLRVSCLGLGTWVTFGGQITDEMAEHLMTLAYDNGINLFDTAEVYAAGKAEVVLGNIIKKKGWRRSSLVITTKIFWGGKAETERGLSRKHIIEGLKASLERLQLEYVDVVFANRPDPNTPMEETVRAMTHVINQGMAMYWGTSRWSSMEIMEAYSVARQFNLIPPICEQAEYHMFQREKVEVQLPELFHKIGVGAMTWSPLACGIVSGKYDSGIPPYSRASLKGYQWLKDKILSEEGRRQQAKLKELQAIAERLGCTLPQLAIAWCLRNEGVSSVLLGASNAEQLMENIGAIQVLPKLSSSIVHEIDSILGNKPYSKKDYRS

As to `CC(C)=CCCC(C)NC(=O)NC1CCCCC1` (centres undefined), the cell count in assay [1] worked out at 227. Moreover, the inhibition in assay [1] was -9.6% (inactive); in assay [3], -50.8% (inactive); in assay [7], -0.0287% (inactive); in assay [8], -0.553% (inactive). The inhibition of aggregation in assay [2] was -23.2% (inactive). Further, the nuclei count worked out at 91.1% in assay [2] and 87% in assay [3]. Also, the fluorescence slope in assay [4] was -0.546 (inactive); in assay [6], 0.00495 (inactive). Moreover, the NADPH fluorescence slope in assay [5] is -2.7e-05 (inactive).

As to `CCOc1ccc(N2CC(C(=O)Nc3ccc(F)cc3F)CC2=O)cc1` (centres undefined), the cell count in assay [1] is 847. Moreover, the inhibition is 10.1% (inactive) in assay [1], -3.5% (inactive) in assay [3], 6.56% (inactive) in assay [7] and 26.2% (inactive) in assay [8]. Further, in assay [2], the inhibition of aggregation is 7.4% (inactive). Besides, the nuclei count was found to be 92.8% in assay [2] and 99.9% in assay [3]. The fluorescence slope was -0.587 (inactive) in assay [4] and 0.00677 (inactive) in assay [6]. For the same compound, the NADPH fluorescence slope in assay [5] was 2.2e-05 (inactive).

On to `N#CCc1nc(CSc2nc3ccccc3s2)cs1`, for which the cell count in assay [1] was found to be 347. The inhibition in assay [1] is -4.4% (inactive); in assay [3], -27.5% (inactive); in assay [7] it was -24.2% (inactive); in assay [8] it was -87.8% (inactive). In addition, in assay [2], the inhibition of aggregation was -7.5% (inactive). Also, the nuclei count stood at 98% in assay [2] and 114% in assay [3]. Besides, the fluorescence slope in assay [4] is -0.551 (inactive); in assay [6], 0.0089 (inactive). Besides, in assay [5], the NADPH fluorescence slope was -2.5e-05 (inactive).

Consider `COc1ccc(OCC(=O)N2CCN(C(=O)c3cccs3)CC2)cc1`, for which the cell count in assay [1] was determined as 365. Moreover, the inhibition was -7% (inactive) in assay [1], -51.4% (inactive) in assay [3], 21.2% (inactive) in assay [7] and 17.7% (inactive) in assay [8]. Moreover, the inhibition of aggregation in assay [2] is -31.2% (inactive). Besides, the nuclei count turned out to be 89% in assay [2] and 124% in assay [3]. Moreover, the figures for the fluorescence slope in assay [4] and in assay [6] were -0.57 (inactive) and 0.00633 (inactive), respectively. Moreover, in assay [5], the NADPH fluorescence slope is -5.4e-05 (inactive).

Turning to `CCOC(=O)C(CC)Sc1ncnc2nc[nH]c12` (centres undefined), the cell count in assay [1] worked out at 351. Also, the inhibition in assay [1] is 1.9% (inactive); in assay [3] it was -46% (inactive); in assay [7], 3.43% (inactive); in assay [8] it was 5.34% (inactive). Further, the inhibition of aggregation in assay [2] is -18.9% (inactive). The nuclei count in assay [2] was 98.7%; in assay [3], 123%. Also, the fluorescence slope in assay [4] was -0.555 (inactive); in assay [6], 0.00496 (inactive). Moreover, in assay [5], the NADPH fluorescence slope is -2.8e-05 (inactive).

For `N=c1sc2ccccc2n1-c1ccccc1`, in assay [1], the cell count worked out at 402. In addition, the inhibition in assay [1] was 10.9% (inactive); in assay [3], -469% (inactive); in assay [7], 15.3% (inactive); in assay [8], 14.4% (inactive). Also, the inhibition of aggregation in assay [2] was 14.5% (inactive). The nuclei count in assay [2] came out at 96.6%; in assay [3] it was 114%. The values for the fluorescence slope in assay [4] and in assay [6] were -0.583 (inactive) and 0.00638 (inactive), respectively. In addition, the NADPH fluorescence slope in assay [5] is -1.3e-05 (inactive).

On to `CCNC(=O)c1ccc(NS(=O)(=O)c2ccccc2)cc1`, for which the cell count in assay [1] turned out to be 340. Further, the inhibition was -4.8% (inactive) in assay [1], -44.8% (inactive) in assay [3], 13.3% (inactive) in assay [7] and 12.4% (inactive) in assay [8]. The inhibition of aggregation in assay [2] was 16% (inactive). Also, the nuclei count is 123% in assay [2] and 102% in assay [3]. In addition, the figures for the fluorescence slope in assay [4] and in assay [6] were -0.551 (inactive) and 0.00291 (inactive), respectively. Also, the NADPH fluorescence slope in assay [5] is -0.000105 (inactive).

Consider `Cc1[nH]c(=O)[nH]c(=O)c1S(=O)(=O)Nc1ccc(Oc2ccccc2)cc1`, for which the cell count in assay [1] amounted to 638. Moreover, the inhibition was -3.2% (inactive) in assay [1], -25.8% (inactive) in assay [3], 19.8% (inactive) in assay [7] and 24.8% (inactive) in assay [8]. The inhibition of aggregation in assay [2] was -7.6% (inactive). Also, the nuclei count came out at 117% in assay [2] and 107% in assay [3]. For the same compound, the fluorescence slope in assay [4] was -0.574 (inactive); in assay [6] it was 0.00503 (inactive). For the same compound, the NADPH fluorescence slope in assay [5] is -2.9e-05 (inactive).

With `COc1cc(-c2nnc(SCC(=O)c3ccc(C)cc3)o2)cc(OC)c1OC`, in assay [1], the cell count was found to be 378. Also, the inhibition was 1.7% (inactive) in assay [1], 28.9% (inactive) in assay [3], -8.63% (inactive) in assay [7] and -7.77% (inactive) in assay [8]. For the same compound, in assay [2], the inhibition of aggregation was -8.1% (inactive). Moreover, the nuclei count was determined as 87.7% in assay [2] and 83.6% in assay [3]. Moreover, the fluorescence slope in assay [4] is -0.607 (inactive); in assay [6] it was 0.00366 (inactive). In addition, the NADPH fluorescence slope in assay [5] is 2.5e-05 (inactive).

In the case of `COCC(=O)Nc1sc2c(c1C(=O)OC)C(C(=O)OC)CC2` (centres undefined), the cell count in assay [1] came out at 403. Also, the inhibition was -3.4% (inactive) in assay [1], 9.9% (inactive) in assay [3], -8.7% (inactive) in assay [7] and 0.35% (inactive) in assay [8]. Moreover, in assay [2], the inhibition of aggregation is -1.9% (inactive). For the same compound, the nuclei count in assay [2] is 93.9%; in assay [3], 105%. The fluorescence slope is -0.481 (inactive) in assay [4] and 0.00577 (inactive) in assay [6]. In addition, in assay [5], the NADPH fluorescence slope was 7e-05 (inactive).

In the case of `COc1cc(C(=O)N2CCC(c3nc(-c4cccnc4)no3)CC2)cc(OC)c1OC`, in assay [1], the cell count is 651. Further, the inhibition in assay [1] was -29.6% (inactive); in assay [3], -33.4% (inactive); in assay [7], 5.18% (inactive); in assay [8] it was 24.5% (inactive). For the same compound, the inhibition of aggregation in assay [2] was 2.1% (inactive). Also, the nuclei count in assay [2] worked out at 110%; in assay [3], 102%. Besides, the fluorescence slope in assay [4] was -0.28 (inactive); in assay [6], 0.00617 (inactive). Besides, the NADPH fluorescence slope in assay [5] is -1.2e-05 (inactive).

Turning to `CCOc1ccc(OCc2cccc(C(=O)O)c2)cc1`, the cell count in assay [1] was 600. Besides, the inhibition was 3.8% (inactive) in assay [1], -68% (inactive) in assay [3], -46.2% (inactive) in assay [7] and -87.1% (inactive) in assay [8]. Moreover, in assay [2], the inhibition of aggregation is -11.5% (inactive). Moreover, the figures for the nuclei count in assay [2] and in assay [3] were 112% and 116%, respectively. Also, the results for the fluorescence slope in assay [4] and in assay [6] were -0.551 (inactive) and 0.00598 (inactive), respectively. Also, the NADPH fluorescence slope in assay [5] was -2.8e-05 (inactive).

With `CCC(=O)N1CCc2cc(Br)cc(S(=O)(=O)CCC(=O)NCC3CCCO3)c21` (centres undefined), in assay [1], the cell count came to 628. Moreover, the inhibition in assay [1] was 2.7% (inactive); in assay [3] it was -113% (inactive); in assay [7] it was 11.2% (inactive); in assay [8], 9.46% (inactive). Further, in assay [2], the inhibition of aggregation is 12.7% (inactive). Also, the nuclei count in assay [2] was 76.3%; in assay [3], 107%. Also, the figures for the fluorescence slope in assay [4] and in assay [6] were -0.312 (inactive) and 0.00706 (inactive), respectively. Also, the NADPH fluorescence slope in assay [5] is -3.4e-05 (inactive).

For the compound `CC(=O)c1c(C)[nH]c(C(=O)NCc2cccs2)c1C`, in assay [1], the cell count stood at 471. For the same compound, the inhibition was 2.9% (inactive) in assay [1], -76.6% (inactive) in assay [3], -3.69% (inactive) in assay [7] and -17.2% (inactive) in assay [8]. For the same compound, the inhibition of aggregation in assay [2] is 15.8% (inactive). The nuclei count in assay [2] turned out to be 116%; in assay [3] it was 95.6%. Besides, the fluorescence slope in assay [4] is -0.561 (inactive); in assay [6], 0.00619 (inactive). In assay [5], the NADPH fluorescence slope is -4.9e-05 (inactive).
